Our source for the Activity and T/C values is ChEMBL document CHEMBL3244241, “Synthesis of cephalotaxine esters and correlation of their structures with antitumor activity” (J Med Chem, 1977).

Active and inactive are the calls of the source. The rule behind the calls is not given here.

Series [1] has as its system Mus musculus. Put plainly: Toxicity in DBA/2 mouse allografted with mouse P388 cells at 480 mg/kg/day, ip for 9 days. Format: organism-based. Also on record: route intraperitoneal. Particulars: in vivo, 216 h. The essentials:
(§1)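 DBA/2 mice bearing P388 lymphocytic leukemia received one intraperitoneal injection per day for 9 days, given in the vehicle named for each test (water/alcohol-based, saline or saline + Tween 80). Toxicity was noted during dosing alongside survival scoring (T/C, treated versus control mean survival time).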

Series [2] relates to Mus musculus. Put plainly: Toxicity in DBA/2 mouse allografted with mouse P388 cells assessed as change in body weight at 365 mg/kg/day, ip for 9 days compound administered through water+alcohol vehicle. The class given is organism-based. The arrangement: route intraperitoneal. The settings on record: in vivo, 216 h. The essentials:
as §1

Series [3] concerns Mus musculus. As to the kind of experiment: Toxicity in DBA/2 mouse allografted with mouse P388 cells assessed as change in body weight at 240 mg/kg/day, ip for 9 days compound administered through water+alcohol vehicle. Format: organism-based. The arrangement: route intraperitoneal. The settings on record: in vivo, 216 h. The gist of the method:
as §1

For series [4], the system named is Mus musculus. Put plainly: Toxicity in DBA/2 mouse allografted with mouse P388 cells assessed as change in body weight at 160 mg/kg/day, ip for 9 days compound administered through water+alcohol vehicle. Format: organism-based. The arrangement: route intraperitoneal. The settings on record: in vivo, 216 h. The essentials: as §1
Series [5] has as its system Mus musculus. Put plainly: Toxicity in DBA/2 mouse allografted with mouse P388 cells assessed as change in body weight at 80 mg/kg/day, ip for 9 days compound administered through water+alcohol vehicle. Format: organism-based. The arrangement: route intraperitoneal. Particulars: in vivo, 216 h. The essentials: as §1
In series [6] the test system is Mus musculus. As to the kind of experiment: Toxicity in DBA/2 mouse allografted with mouse P388 cells assessed as change in body weight at 40 mg/kg/day, ip for 9 days compound administered through water+alcohol vehicle. The settings on record: in vivo, 216 h. Also on record: route intraperitoneal. The class given is organism-based. The gist of the method: as §1
Series [7] deals with Mus musculus. Put plainly: Toxicity in DBA/2 mouse allografted with mouse P388 cells at 400 mg/kg/day, ip for 9 days. Format: organism-based. The arrangement: route intraperitoneal. Particulars: in vivo, 216 h. The gist of the method:
as §1

Series [8] deals with P388. Put plainly: Antitumor activity against mouse P388 cells allografted in DBA/2 mouse assessed as host survival at 365 mg/kg/day, ip for 9 days compound administered through water+alcohol vehicle relative to control. The class given is functional. The settings on record: route intraperitoneal. The gist of the method: (§2)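 P388 lymphocytic leukemia in DBA/2 mice. Dosing was one intraperitoneal injection per day for 9 days in the vehicle stated. […] Duplicate tests were run for some doses.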

For series [9], the system named is P388. As to the kind of experiment: Antitumor activity against mouse P388 cells allografted in DBA/2 mouse assessed as host survival at 240 mg/kg/day, ip for 9 days compound administered through water+alcohol vehicle relative to control. Format: functional. The settings on record: route intraperitoneal. The essentials:
as §2

Series [10] deals with P388. As to the kind of experiment: Antitumor activity against mouse P388 cells allografted in DBA/2 mouse assessed as host survival at 160 mg/kg/day, ip for 9 days compound administered through water+alcohol vehicle relative to control. Format: functional. The settings on record: route intraperitoneal. The gist of the method: as §2
The test system of series [11] is P388. As to the kind of experiment: Antitumor activity against mouse P388 cells allografted in DBA/2 mouse assessed as host survival at 80 mg/kg/day, ip for 9 days compound administered through water+alcohol vehicle relative to control. Format: functional. Particulars: route intraperitoneal. The gist of the method:
as §2

In series [12] the test system is P388. Put plainly: Antitumor activity against mouse P388 cells allografted in DBA/2 mouse assessed as host survival at 40 mg/kg/day, ip for 9 days compound administered through water+alcohol vehicle relative to control. The settings on record: route intraperitoneal. Format: functional. The gist of the method: as §2
Series [13] has as its system Mus musculus. As to the kind of experiment: Toxicity in DBA/2 mouse allografted with mouse P388 cells assessed as change in body weight at 320 mg/kg/day, ip for 9 days compound administered through saline vehicle. The class given is organism-based. Also on record: route intraperitoneal. Particulars: in vivo, 216 h. The gist of the method:
as §1

Series [14] has as its system Mus musculus. As to the kind of experiment: Toxicity in DBA/2 mouse allografted with mouse P388 cells assessed as change in body weight at 160 mg/kg/day, ip for 9 days compound administered through saline vehicle. Format: organism-based. Also on record: route intraperitoneal. Particulars: in vivo, 216 h. The essentials: as §1
Series [15] has as its system Mus musculus. Put plainly: Toxicity in DBA/2 mouse allografted with mouse P388 cells assessed as change in body weight at 80 mg/kg/day, ip for 9 days compound administered through saline vehicle. Format: organism-based. Also on record: route intraperitoneal. Particulars: in vivo, 216 h. The essentials: as §1
Series [16] deals with Mus musculus. Put plainly: Toxicity in DBA/2 mouse allografted with mouse P388 cells up to 320 mg/kg/day, ip for 9 days. The class given is organism-based. The arrangement: route intraperitoneal. The settings on record: in vivo, 216 h. The gist of the method:
as §1

In series [17] the test system is P388. Put plainly: Antitumor activity against mouse P388 cells allografted in DBA/2 mouse assessed as host survival at 320 mg/kg/day, ip for 9 days compound administered through saline vehicle relative to control. The class given is functional. Particulars: route intraperitoneal. The gist of the method:
as §2

In series [18] the test system is P388. Put plainly: Antitumor activity against mouse P388 cells allografted in DBA/2 mouse assessed as host survival at 160 mg/kg/day, ip for 9 days compound administered through saline vehicle relative to control. The settings on record: route intraperitoneal. Format: functional. The essentials:
as §2

Series [19] has as its system P388. As to the kind of experiment: Antitumor activity against mouse P388 cells allografted in DBA/2 mouse assessed as host survival at 80 mg/kg/day, ip for 9 days compound administered through saline vehicle relative to control. The class given is functional. Particulars: route intraperitoneal. The essentials: as §2
Series [20] deals with P388. As to the kind of experiment: Antitumor activity against mouse P388 cells allografted in ip dosed DBA/2 mouse administered for 9 days. The class given is functional, organism-based. The essentials: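 P388 lymphocytic leukemia in DBA/2 mice; one intraperitoneal injection per day for 9 days. […] Injection vehicles were water + alcohol, saline + Tween 80, or aqueous 0.5% citric acid. Some tests were duplicated, and 30-day cures were recorded.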

For series [21], the system named is Mus musculus. As to the kind of experiment: Toxicity in DBA/2 mouse allografted with mouse P388 cells at >80 mg/kg/day, ip for 9 days. The settings on record: in vivo, 216 h. The class given is organism-based. The essentials: as §1

In the case of `C=C(CC(=O)OC)C(=O)O[C@@H]1C(OC)=C[C@]23CCCN2CCc2cc4c(cc2[C@H]13)OCO4` (single isomer, unassigned), the Activity result with Mus musculus [1] is recorded as “Toxic”.

For `C=C(CC(=O)OC)C(=O)O[C@@H]1C(OC)=C[C@]23CCCN2CCc2cc4c(cc2[C@H]13)OCO4`, the Activity is given as -3 g in the series on Mus musculus [2]; -1.4 g in the series with Mus musculus [3]; -1.1 g in the series with Mus musculus [4]; -0.1 g with Mus musculus [5]; -1.3 g with Mus musculus [6]; “Toxic” with Mus musculus [7]. Besides, the T/C in the series on P388 [8] is listed as 198%; with P388 [9], 169%; in the series with P388 [10], 167%; in the series with P388 [11], 173%; in the series with P388 [12], 135%.

For the compound `COC1=C[C@]23CCCN2CCc2cc4c(cc2[C@@H]3[C@@H]1OC(=O)[C@@H](OC(=O)OCC(Cl)(Cl)Cl)c1ccccc1)OCO4`, the Activity was -2.3 g in the series on Mus musculus [13], 1.2 g with Mus musculus [14], -1 g in the series on Mus musculus [15] and “Toxic” with Mus musculus [16]. Also, the T/C worked out at 136% with P388 [17], 154% in the series with P388 [18] and 138% in the series with P388 [19].

As for `COC1=C[C@]23CCCN2CCc2cc4c(cc2[C@@H]3[C@@H]1OC(=O)[C@@H](O)c1ccccc1)OCO4`, the result with P388 [20] was inactive. Besides, the Activity result with Mus musculus [21] is given as “Toxic”.

The term T/C denotes the result in the treated group divided by that in the control group, in per cent.
